In ChEMBL document CHEMBL1124459, “Activity of aromatic substituted phenylpiperazines lacking affinity for dopamine binding sites in a preclinical test of antipsychotic efficacy” (J Med Chem, 1989):
pKi: −log10 of the molar value.

Columns and labels:
[1] = species: Rattus norvegicus; test: (§1) The percent loss of escape responding was determined for the estimated effective dose 50 values for CAR block; format: functional
[2] = biological target: T1, Adrenergic receptor alpha-1 (Rattus norvegicus, UniProt P15823+P23944+P43140); test: Binding affinity against rat Alpha-1 adrenergic receptor.; format: protein assay
T1 sequence (P15823 whole entry): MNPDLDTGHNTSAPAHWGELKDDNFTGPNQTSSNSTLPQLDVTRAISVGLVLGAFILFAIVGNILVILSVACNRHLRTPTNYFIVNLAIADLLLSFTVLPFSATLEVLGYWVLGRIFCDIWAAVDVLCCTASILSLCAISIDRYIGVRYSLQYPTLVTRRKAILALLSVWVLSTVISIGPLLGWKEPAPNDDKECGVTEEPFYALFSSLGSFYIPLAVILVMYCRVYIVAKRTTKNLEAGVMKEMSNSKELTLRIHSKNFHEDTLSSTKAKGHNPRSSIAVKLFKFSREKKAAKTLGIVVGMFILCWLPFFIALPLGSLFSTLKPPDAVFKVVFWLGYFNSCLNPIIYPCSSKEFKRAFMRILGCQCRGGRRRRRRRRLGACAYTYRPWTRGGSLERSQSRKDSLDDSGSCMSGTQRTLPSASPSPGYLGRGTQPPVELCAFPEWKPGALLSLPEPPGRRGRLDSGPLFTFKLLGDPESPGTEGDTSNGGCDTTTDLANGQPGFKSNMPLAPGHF
T1 sequence (P23944 whole entry): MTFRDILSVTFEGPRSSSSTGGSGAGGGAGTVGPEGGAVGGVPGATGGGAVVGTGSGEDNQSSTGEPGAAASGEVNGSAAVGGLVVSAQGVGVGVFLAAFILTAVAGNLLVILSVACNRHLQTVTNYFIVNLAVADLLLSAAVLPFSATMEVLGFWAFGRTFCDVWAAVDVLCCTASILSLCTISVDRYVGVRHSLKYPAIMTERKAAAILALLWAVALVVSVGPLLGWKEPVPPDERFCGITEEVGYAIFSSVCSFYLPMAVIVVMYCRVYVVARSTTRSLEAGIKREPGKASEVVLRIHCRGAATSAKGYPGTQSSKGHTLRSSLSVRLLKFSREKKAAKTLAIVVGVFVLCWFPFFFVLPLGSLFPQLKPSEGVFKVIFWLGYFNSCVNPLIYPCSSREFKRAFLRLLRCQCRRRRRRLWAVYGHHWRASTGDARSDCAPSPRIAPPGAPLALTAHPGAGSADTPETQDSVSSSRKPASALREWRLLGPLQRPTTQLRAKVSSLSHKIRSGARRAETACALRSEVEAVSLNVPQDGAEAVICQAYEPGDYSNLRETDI
T1 sequence (P43140 whole entry): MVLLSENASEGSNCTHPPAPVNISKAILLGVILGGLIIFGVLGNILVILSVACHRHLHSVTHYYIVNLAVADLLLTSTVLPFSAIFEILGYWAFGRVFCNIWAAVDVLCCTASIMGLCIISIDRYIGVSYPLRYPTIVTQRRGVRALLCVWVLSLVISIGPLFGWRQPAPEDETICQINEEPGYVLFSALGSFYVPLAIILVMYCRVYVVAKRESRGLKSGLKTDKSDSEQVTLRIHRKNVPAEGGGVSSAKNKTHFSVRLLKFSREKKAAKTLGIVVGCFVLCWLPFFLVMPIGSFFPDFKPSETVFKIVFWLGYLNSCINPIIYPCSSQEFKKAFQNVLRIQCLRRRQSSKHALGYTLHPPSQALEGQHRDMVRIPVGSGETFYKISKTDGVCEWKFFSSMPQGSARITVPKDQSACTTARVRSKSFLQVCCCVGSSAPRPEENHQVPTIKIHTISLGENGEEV

[3] = biological target: T2, Serotonin 1 (5-HT1) receptor (Rattus norvegicus, UniProt P28564+P30940+P19327+P28565); test: Inhibition of [3H]5-HT radioligand binding against 5-hydroxytryptamine 1 receptor; format: protein assay
[4] = biological target: T3, Serotonin 2 (5-HT2) receptor (Rattus norvegicus, UniProt P30994+P08909+P14842); test: Binding affinity at rat 5-hydroxytryptamine 2 receptor by [3H]ketanserin displacement.; format: protein assay
[5] = biological target: T4, D(1A) dopamine receptor (Rattus norvegicus, UniProt P18901); test: Binding affinity at rat Dopamine receptor D1 by [3H]SCH-23390 displacement.
T4 sequence (P18901 whole entry): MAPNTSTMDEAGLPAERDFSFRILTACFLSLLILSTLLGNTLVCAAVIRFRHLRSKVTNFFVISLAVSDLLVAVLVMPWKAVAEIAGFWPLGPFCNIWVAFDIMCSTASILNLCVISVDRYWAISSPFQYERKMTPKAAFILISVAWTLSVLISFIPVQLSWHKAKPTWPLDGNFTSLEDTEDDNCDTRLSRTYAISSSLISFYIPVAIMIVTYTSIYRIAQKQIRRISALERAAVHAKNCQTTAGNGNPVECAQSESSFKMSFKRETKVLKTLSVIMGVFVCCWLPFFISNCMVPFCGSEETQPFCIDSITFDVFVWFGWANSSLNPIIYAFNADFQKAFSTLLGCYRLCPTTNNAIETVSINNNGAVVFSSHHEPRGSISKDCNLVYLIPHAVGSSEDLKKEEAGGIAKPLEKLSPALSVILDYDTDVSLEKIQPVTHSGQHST
Method in brief: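 Rat striatal tissue suspended in 20 mM NaHepes without sucrose, at 250 volumes of the tissue weight. Labelled with [3H]SCH-23390 added as a 3 nM solution. Nonspecific binding set with unlabelled SCH-23390 added as a 30 μM solution. Incubated 20 min. Run in duplicate, with one to five concentration–response curves per compound.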

[6] = test system: Rattus norvegicus; test: (§2) Effective dose in blocking conditioned avoidance responding (CAR) in the rat when administered intraperitoneally; format: functional; settings: ip
Method in brief: (§3)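 Rats trained on a discrete-trial single-lever conditioned avoidance task, dosed ip and tested at the time of peak effect. Each dose was given to 6–12 rats. CAR reduction and loss of escape responding were recorded.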

[7] = biological target: 5-hydroxytryptamine receptor 1B (Rattus norvegicus, UniProt P28564); test: Binding affinity at rat 5-hydroxytryptamine 1B receptor by [3H]5-HT displacement.
Chain of 5-hydroxytryptamine receptor 1B (P28564 whole entry): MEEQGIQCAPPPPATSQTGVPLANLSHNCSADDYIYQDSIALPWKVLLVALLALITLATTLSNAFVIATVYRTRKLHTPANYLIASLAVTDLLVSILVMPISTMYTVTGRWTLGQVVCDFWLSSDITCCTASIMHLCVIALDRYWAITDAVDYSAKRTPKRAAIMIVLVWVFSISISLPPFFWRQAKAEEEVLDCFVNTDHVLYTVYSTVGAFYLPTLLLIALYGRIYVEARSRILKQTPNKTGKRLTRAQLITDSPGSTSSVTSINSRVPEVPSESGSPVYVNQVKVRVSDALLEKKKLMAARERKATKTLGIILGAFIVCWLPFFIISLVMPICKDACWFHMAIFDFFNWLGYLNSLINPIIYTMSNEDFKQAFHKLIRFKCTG

[8] = biological target: T5, 5-hydroxytryptamine receptor 1A (Rattus norvegicus, UniProt P19327)
T5 sequence (P19327 whole entry): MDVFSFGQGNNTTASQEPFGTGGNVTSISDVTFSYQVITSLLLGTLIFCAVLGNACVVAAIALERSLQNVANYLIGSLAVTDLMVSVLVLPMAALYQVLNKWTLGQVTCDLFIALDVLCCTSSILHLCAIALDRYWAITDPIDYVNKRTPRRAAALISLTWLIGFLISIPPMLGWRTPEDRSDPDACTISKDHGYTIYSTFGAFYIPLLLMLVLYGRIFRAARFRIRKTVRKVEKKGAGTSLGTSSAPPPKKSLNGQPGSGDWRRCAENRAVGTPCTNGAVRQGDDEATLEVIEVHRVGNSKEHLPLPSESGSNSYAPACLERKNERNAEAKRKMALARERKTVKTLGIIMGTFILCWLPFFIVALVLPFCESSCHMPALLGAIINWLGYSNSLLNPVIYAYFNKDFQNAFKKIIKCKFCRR

[9] = biological target: T6, D(2) dopamine receptor (Rattus norvegicus, UniProt P61169); test: Binding affinity against rat Dopamine receptor D2.
T6 sequence (P61169 whole entry): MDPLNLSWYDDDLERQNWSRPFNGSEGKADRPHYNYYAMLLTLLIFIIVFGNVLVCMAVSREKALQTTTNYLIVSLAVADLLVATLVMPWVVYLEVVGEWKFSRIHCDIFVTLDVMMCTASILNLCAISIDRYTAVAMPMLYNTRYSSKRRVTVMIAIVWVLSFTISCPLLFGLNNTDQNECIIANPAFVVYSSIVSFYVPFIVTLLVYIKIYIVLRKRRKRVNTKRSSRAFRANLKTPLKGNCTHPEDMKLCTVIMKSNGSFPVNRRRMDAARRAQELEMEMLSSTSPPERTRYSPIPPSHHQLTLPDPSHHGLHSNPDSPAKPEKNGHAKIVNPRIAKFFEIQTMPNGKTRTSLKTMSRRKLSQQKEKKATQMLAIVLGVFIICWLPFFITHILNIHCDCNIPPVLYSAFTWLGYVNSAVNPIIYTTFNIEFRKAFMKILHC

[10] = biological target: T2, Serotonin 1 (5-HT1) receptor; test: Binding affinity determined in radioreceptor binding assay by using [3H]5-HT radioligand against 5-hydroxytryptamine 1 receptor; format: protein assay
[11] = biological target: T3, Serotonin 2 (5-HT2) receptor; test: Binding affinity determined in radioreceptor binding assay by using [3H]ketanserin radioligand against 5-hydroxytryptamine 2 receptor; format: protein assay
[12] = biological target: T4, D(1A) dopamine receptor; test: Activity in radioreceptor binding assay by using […] against Dopamine receptor D1
[13] = species: Rattus norvegicus; test: as §1; format: functional; method in brief: as §3; remark: listed apart in the source
[14] = biological target: T6, D(2) dopamine receptor; test: Binding affinity determined in radioreceptor binding assay against dopamine receptor D2
[15] = test system: Rattus norvegicus; test: as §2; settings: ip
[16] = biological target: T4, D(1A) dopamine receptor

Row | Structure (SMILES) | Loss [1] | Ki [2] | Ki [3] | Ki [4] | pKi [5] | ED50 [6] | pKi [7] | pKi [8] | pKi [9] | Ki [10] | Ki [11] | pKi [12] | Loss [13] | pKi [14] | ED50 [15] | pKi [16]
1 | CCOc1ccccc1N1CCNCC1 | ~1% | 70 nM | 42.6 nM | 774 nM | < 6.00 | 3.4 mg/kg | 7.86 | 8.04 | 6.84 | – | – | – | – | – | – | –
2 | Clc1cncc(N2CCNCC2)n1 [MK-212] | 19% | 913 nM | – | > 1000 nM | < 6.00 | 2.8 mg/kg | 6.75 | 6.69 | < 6.00 | 844 nM | – | – | – | – | – | –
3 | Cc1ccccc1N1CCNCC1 | – | 108 nM | – | – | < 6.00 | > 20 mg/kg | 7.35 | 7.56 | < 6.00 | 62.4 nM | 558 nM | – | – | – | – | –
4 | Fc1cccc(N2CCNCC2)c1 | – | 670 nM | 86.5 nM | > 1000 nM | < 6.00 | 3.2 mg/kg | 7.51 | 6.94 | < 6.00 | – | – | – | – | – | – | –
5 | CN1C(=O)CN=C(c2ccccc2)c2cc(Cl)ccc21 [DIAZEPAM] | – | – | – | – | – | 10 mg/kg | – | – | – | – | – | – | – | – | – | –
6 | CSc1ccc2c(c1)N(CCC1CCCCN1C)c1ccccc1S2 (stereo not drawn) [THIORIDAZINE] | 7.3% | – | – | – | – | 9.7 mg/kg | – | – | – | – | – | – | – | – | – | –
7 | CC(C)c1ccccc1N1CCNCC1 | – | 168 nM | – | 190 nM | – | 5.9 mg/kg | 8.40 | 7.90 | 6.95 | 23.4 nM | – | < 6.00 | 0.1% | – | – | –
8 | CNCCCN1c2ccccc2CCc2ccccc21 [DESIPRAMINE] | – | – | – | – | – | 20 mg/kg | – | – | – | – | – | – | – | – | – | –
9 | COC(=O)[C@H]1[C@@H](OC(=O)c2ccccc2)C[C@@H]2CC[C@H]1N2C [COCAINE] | – | – | – | – | – | 10 mg/kg | – | – | – | – | – | – | – | – | – | –
10 | CN1[C@@H]2CC[C@H]1C[C@@H](OC(=O)C(CO)c1ccccc1)C2 (stereo partly drawn) [ATROPINE] | – | – | – | – | – | 3 mg/kg | – | – | – | – | – | – | – | – | – | –
11 | Clc1ccccc1N1CCNCC1 | 3.1% | – | – | > 1000 nM | – | – | 7.93 | 7.71 | – | – | – | – | – | < 6.00 | 10.2 mg/kg | < 6.00
12 | CC(C)Oc1ccccc1N1CCNCC1 | 0.4% | 84 nM | 19 nM | 235 nM | < 6.00 | 4.8 mg/kg | 8.16 | 8.12 | 7.19 | – | – | – | – | – | – | –
13 | N#Cc1ccccc1N1CCNCC1 | 4.3% | 214 nM | 26.1 nM | > 1000 nM | < 6.00 | 5.7 mg/kg | 7.66 | 7.59 | < 6.00 | – | – | – | – | – | – | –
14 | Clc1cccc(N2CCNCC2)c1 [CHLOROPHENYLPIPERAZINE] | 1.5% | 236 nM | 25 nM | 40 nM | < 6.00 | 2.4 mg/kg | 8.36 | 7.64 | < 6.00 | – | – | – | – | – | – | –
